Assay results reported in article PMC6606825 (Journal of Ginseng Research, 2018).
Marks after values point to notes of the source that are not given here.

Experiment: Pharmacokinetics of CK and its metabolite 20
Type: in vivo, healthy Chinese volunteers
Procedure, shortened: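 Healthy adults given one oral tablet dose fasting (overnight, or 10 h in a crossover food-effect arm); 30 subjects from the 100/200/400 mg groups were pooled with 24 from 200 mg fasting periods. Plasma was stored at −70°C, extracted with MTBE plus internal standards and assayed by LC-MS/MS. Cmax was observed and AUClast calculated by linear trapezoid, each divided by dose. The metabolite/parent ratio was also calculated. Genotyping used Sequenom MassARRAY, and log-transformed values were compared by one-way ANOVA.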

[1] = ABCG2 rs3114018 AA (first line), mean (SD)
[2] = ABCG2 rs3114018 AA (third line), mean (SD)

CC(C)=CCC[C@](C)(O[C@@H]1O[C@H](CO)[C@@H](O)[C@H](O)[C@H]1O)[C@H]1CC[C@]2(C)[C@@H]1[C@H](O)C[C@@H]1[C@@]3(C)CC[C@H](O)C(C)(C)[C@@H]3CC[C@]12C [Ginsenoside compound K, 20-O-beta-D-glucopyranosyl-20(S)-protopanaxadiol]
CK Cmax/D (ABCG2 rs2725248 CC, mean (SD)): 4.46 (1.08) | CK AUClast/D [1]: 25.71 (14.88) | CK Cmax/D [1]: 3.40 (1.60) | CK AUClast/D [2]: 26.43 (22.97) | CK Cmax/D [2]: 3.36 (2.54) | CK AUClast/D (ABCG2 rs3114018 CA, mean (SD)): 30.74 (15.11) | CK Cmax/D (ABCG2 rs3114018 CA, mean (SD)): 4.02 (2.12) | CK AUClast/D (ABCG2 rs6857600 CC, mean (SD)): 29.60 (19.18) | CK Cmax/D (ABCG2 rs6857600 CC, mean (SD)): 3.72 (2.28) | CK AUClast/D (ABCG2 rs6857600 TC, mean (SD)): 26.00 (7.52) | CK Cmax/D (ABCG2 rs6857600 TC, mean (SD)): 3.79 (1.18) | CK AUClast/D (ABCG2 rs6857600 TT, mean (SD)): 16.47 (5.68) | CK Cmax/D (ABCG2 rs6857600 TT, mean (SD)): 2.37 (0.75) | CK AUClast/D (ABCG2 rs12505410 GG, mean (SD)): 36.50 (20.67) | CK Cmax/D (ABCG2 rs12505410 GG, mean (SD)): 3.96 (1.91) | CK AUClast/D (ABCG2 rs12505410 GT, mean (SD)): 33.35 (21.92) | CK Cmax/D (ABCG2 rs12505410 GT, mean (SD)): 4.39 (2.76) | CK AUClast/D (ABCG2 rs12505410 TT, mean (SD)): 22.29 (7.69) | CK Cmax/D (ABCG2 rs12505410 TT, mean (SD)): 3.00 (1.05) | CK AUClast/D (ABCG2 rs17731799 GG, mean (SD)): 25.71 (14.88) | CK Cmax/D (ABCG2 rs17731799 GG, mean (SD)): 3.40 (1.60) | CK AUClast/D (ABCG2 rs17731799 GT, mean (SD)): 32.10 (14.45) | CK Cmax/D (ABCG2 rs17731799 GT, mean (SD)): 4.13 (1.88) | CK AUClast/D (ABCG2 rs17731799 TT, mean (SD)): 26.40 (21.35) | CK Cmax/D (ABCG2 rs17731799 TT, mean (SD)): 3.47 (2.62) | CK AUClast/D (CFTR rs213950 AG, mean (SD)): 26.46 (20.44) | CK Cmax/D (CFTR rs213950 AG, mean (SD)): 3.36 (2.54) | CK AUClast/D (CFTR rs213950 GG, mean (SD)): 31.13 (15.12) | CK Cmax/D (CFTR rs213950 GG, mean (SD)): 4.14 (1.85) | CK AUClast/D (CFTR rs213968 CC, mean (SD)): 30.36 (14.71) | CK Cmax/D (CFTR rs213968 CC, mean (SD)): 4.14 (1.90) | CK AUClast/D (CFTR rs213968 CT, mean (SD)): 27.70 (20.72) | CK Cmax/D (CFTR rs213968 CT, mean (SD)): 3.43 (2.53) | CK AUClast/D (CFTR rs213968 TT, mean (SD)): 28.15 (14.72) | CK Cmax/D (CFTR rs213968 TT, mean (SD)): 3.81 (1.64) | CK AUClast/D (CFTR rs213976 GG, mean (SD)): 27.63 (17.53) | CK Cmax/D (CFTR rs213976 GG, mean (SD)): 3.62 (1.91) | CK AUClast/D (CFTR rs213976 GT, mean (SD)): 28.13 (20.65) | CK Cmax/D (CFTR rs213976 GT, mean (SD)): 3.63 (2.58) | CK AUClast/D (CFTR rs213976 TT, mean (SD)): 29.55 (14.70) | CK Cmax/D (CFTR rs213976 TT, mean (SD)): 3.89 (1.85) | CK AUClast/D (CFTR rs1042077 GG, mean (SD)): 28.15 (14.72) | CK Cmax/D (CFTR rs1042077 GG, mean (SD)): 3.81 (1.64) | CK AUClast/D (CFTR rs1042077 GT, mean (SD)): 27.96 (21.11) | CK Cmax/D (CFTR rs1042077 GT, mean (SD)): 3.46 (2.58) | CK AUClast/D (CFTR rs1042077 TT, mean (SD)): 30.54 (15.14) | CK Cmax/D (CFTR rs1042077 TT, mean (SD)): 4.12 (1.95) | CK AUClast/D (CFTR rs2106155 AA, mean (SD)): 25.97 (16.89) | CK Cmax/D (CFTR rs2106155 AA, mean (SD)): 3.41 (1.86) | CK AUClast/D (CFTR rs2106155 CA, mean (SD)): 31.04 (21.72) | CK Cmax/D (CFTR rs2106155 CA, mean (SD)): 4.02 (2.69) | CK AUClast/D (CFTR rs2106155 CC, mean (SD)): 29.28 (14.69) | CK Cmax/D (CFTR rs2106155 CC, mean (SD)): 3.86 (1.85) | CK AUClast/D (CFTR rs2237726 CC, mean (SD)): 29.76 (14.41) | CK Cmax/D (CFTR rs2237726 CC, mean (SD)): 3.89 (1.81) | CK AUClast/D (CFTR rs2237726 CT, mean (SD)): 26.16 (19.95) | CK Cmax/D (CFTR rs2237726 CT, mean (SD)): 3.35 (2.25) | CK AUClast/D (CFTR rs2237726 TT, mean (SD)): 32.16 (19.24) | CK Cmax/D (CFTR rs2237726 TT, mean (SD)): 3.98 (2.20) | CK AUClast/D (CFTR rs4148711 AA, mean (SD)): 28.15 (14.72) | CK Cmax/D (CFTR rs4148711 AA, mean (SD)): 3.81 (1.64) | CK AUClast/D (CFTR rs4148711 AT, mean (SD)): 27.70 (20.72) | CK Cmax/D (CFTR rs4148711 AT, mean (SD)): 3.43 (2.53) | CK AUClast/D (CFTR rs4148711 TT, mean (SD)): 29.34 (14.49) | CK Cmax/D (CFTR rs4148711 TT, mean (SD)): 3.89 (1.63) | CK AUClast/D (NR1I2 rs1464602 AA, mean (SD)): 28.65 (21.81) | CK Cmax/D (NR1I2 rs1464602 AA, mean (SD)): 3.54 (2.35) | CK AUClast/D (NR1I2 rs1464602 AG, mean (SD)): 33.46 (13.69) | CK Cmax/D (NR1I2 rs1464602 AG, mean (SD)): 4.62 (2.09) | CK AUClast/D (NR1I2 rs1464602 GG, mean (SD)): 20.43 (9.71) | CK Cmax/D (NR1I2 rs1464602 GG, mean (SD)): 2.65 (1.27) | CK AUClast/D (NR1I2 rs1523127 AA, mean (SD)): 29.24 (18.87) | CK Cmax/D (NR1I2 rs1523127 AA, mean (SD)): 3.82 (2.36) | CK AUClast/D (NR1I2 rs1523127 CA, mean (SD)): 27.08 (14.85) | CK Cmax/D (NR1I2 rs1523127 CA, mean (SD)): 3.53 (1.71) | CK AUClast/D (NR1I2 rs1523127 CC, n = 1): 28.50 (−) ^2) | CK Cmax/D (NR1I2 rs1523127 CC, n = 1): 3.49 (−) ^2) | CK AUClast/D (NR1I2 rs2276707 CC, mean (SD)): 25.30 (13.16) | CK Cmax/D (NR1I2 rs2276707 CC, mean (SD)): 3.46 (1.86) | CK AUClast/D (NR1I2 rs2276707 CT, mean (SD)): 30.38 (20.00) | CK Cmax/D (NR1I2 rs2276707 CT, mean (SD)): 3.88 (2.41) | CK AUClast/D (NR1I2 rs2276707 TT, mean (SD)): 28.36 (15.79) | CK Cmax/D (NR1I2 rs2276707 TT, mean (SD)): 3.71 (1.90) | CK AUClast/D (NR1I2 rs2472682 AA, mean (SD)): 21.56 (9.07) | CK Cmax/D (NR1I2 rs2472682 AA, mean (SD)): 2.87 (1.20) | CK AUClast/D (NR1I2 rs2472682 CA, mean (SD)): 34.34 (20.92) | CK Cmax/D (NR1I2 rs2472682 CA, mean (SD)): 4.45 (2.60) | CK AUClast/D (NR1I2 rs2472682 CC, mean (SD)): 24.44 (13.14) | CK Cmax/D (NR1I2 rs2472682 CC, mean (SD)): 3.17 (1.39) | CK AUClast/D (NR1I2 rs6785049 AA, mean (SD)): 22.20 (13.19) | CK Cmax/D (NR1I2 rs6785049 AA, mean (SD)): 2.88 (1.46) | CK AUClast/D (NR1I2 rs6785049 AG, mean (SD)): 32.86 (19.88) | CK Cmax/D (NR1I2 rs6785049 AG, mean (SD)): 4.27 (2.46) | CK AUClast/D (NR1I2 rs6785049 GG, mean (SD)): 24.29 (12.99) | CK Cmax/D (NR1I2 rs6785049 GG, mean (SD)): 3.22 (1.69) | CK AUClast/D (NR1I2 rs7643645 AA, mean (SD)): 26.64 (13.51) | CK Cmax/D (NR1I2 rs7643645 AA, mean (SD)): 3.76 (2.21) | CK AUClast/D (NR1I2 rs7643645 AG, mean (SD)): 27.63 (13.83) | CK Cmax/D (NR1I2 rs7643645 AG, mean (SD)): 3.41 (1.51) | CK AUClast/D (NR1I2 rs7643645 GG, mean (SD)): 39.83 (34.46) | CK Cmax/D (NR1I2 rs7643645 GG, mean (SD)): 5.06 (3.69)
